One may read the IC50 as the concentration that gives 50% inhibition. The Tmax is the time from dosing to the highest level. As a reminder, the Cmax is the peak of the concentration-time curve. As usually defined, the bioavailability is the share of a dose that reaches the circulation, judged against a reference dose that is usually intravenous. A higher bioavailability goes with much systemic uptake. For orientation: clearance means the rate of elimination divided by the concentration. Low readings indicate inefficient removal, high ones efficient removal.

The source of these data is ChEMBL document CHEMBL4043255, “Design, synthesis and biological evaluation of novel histone deacetylase inhibitors incorporating 4-aminoquinazolinyl systems as capping groups” (Bioorg Med Chem Lett, 2017).

Data set [1] in a line: Inhibition of HDAC in human HeLa nuclear extract using Fluor de Lys as substrate after 15 mins by fluorescence assay.
In data set [2] the target is T1, Protein deacetylase HDAC6 (Homo sapiens, UniProt Q9UBN7).
T1 sequence (Q9UBN7 whole entry): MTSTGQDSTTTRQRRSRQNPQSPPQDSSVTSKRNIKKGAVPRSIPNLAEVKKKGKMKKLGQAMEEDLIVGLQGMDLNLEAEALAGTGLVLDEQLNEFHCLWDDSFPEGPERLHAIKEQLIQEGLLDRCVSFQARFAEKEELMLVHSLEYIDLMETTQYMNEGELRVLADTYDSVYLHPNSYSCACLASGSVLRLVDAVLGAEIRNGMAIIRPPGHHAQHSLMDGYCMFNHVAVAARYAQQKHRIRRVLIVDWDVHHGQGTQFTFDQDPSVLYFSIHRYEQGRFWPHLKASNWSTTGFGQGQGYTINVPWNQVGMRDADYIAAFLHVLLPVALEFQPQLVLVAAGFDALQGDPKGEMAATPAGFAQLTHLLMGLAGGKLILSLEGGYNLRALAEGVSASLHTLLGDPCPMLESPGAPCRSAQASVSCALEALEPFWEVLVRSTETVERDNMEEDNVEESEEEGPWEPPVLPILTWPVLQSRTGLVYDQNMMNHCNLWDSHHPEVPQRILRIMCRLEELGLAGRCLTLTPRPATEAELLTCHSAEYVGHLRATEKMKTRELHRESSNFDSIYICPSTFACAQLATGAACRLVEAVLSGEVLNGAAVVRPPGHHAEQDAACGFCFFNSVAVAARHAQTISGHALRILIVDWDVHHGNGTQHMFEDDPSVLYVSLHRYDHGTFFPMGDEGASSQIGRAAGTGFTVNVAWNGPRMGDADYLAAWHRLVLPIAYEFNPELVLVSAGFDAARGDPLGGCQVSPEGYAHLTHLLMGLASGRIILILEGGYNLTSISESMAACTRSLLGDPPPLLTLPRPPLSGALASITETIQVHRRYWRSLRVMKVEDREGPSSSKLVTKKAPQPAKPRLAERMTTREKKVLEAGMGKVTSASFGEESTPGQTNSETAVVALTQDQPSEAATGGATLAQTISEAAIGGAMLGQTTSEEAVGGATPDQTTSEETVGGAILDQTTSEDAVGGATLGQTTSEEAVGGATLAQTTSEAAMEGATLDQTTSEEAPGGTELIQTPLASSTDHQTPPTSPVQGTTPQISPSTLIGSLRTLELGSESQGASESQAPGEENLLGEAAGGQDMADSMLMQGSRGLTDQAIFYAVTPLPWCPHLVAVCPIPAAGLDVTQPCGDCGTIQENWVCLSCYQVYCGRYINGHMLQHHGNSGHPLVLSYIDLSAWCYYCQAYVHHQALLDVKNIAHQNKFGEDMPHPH
The data set is described as follows: Inhibition of HDAC6 (unknown origin).

The next data set relates to K562. The data set is described as follows: Anti-proliferative activity against human K562 cells after 48 hrs by MTT assay. The data set is classed as functional, cell-based. The note with it: K562, 48 h. Background: Formazan colour is commonly taken as a measure of viable cells.
A further data set has as its target Histone deacetylase 1 (Homo sapiens, UniProt Q13547). Kind of data set: Inhibition of HDAC1 (unknown origin).
In data set [3] the target is Voltage-gated inwardly rectifying potassium channel KCNH2 (Homo sapiens, UniProt Q12809). The data set is described as follows: Inhibition of recombinant human ERG expressed in HEK293 cells at -80 mV holding potential measured for 9 mins by Qpatch clamp method. In kind it is cell-based. Background: The patch-clamp technique gives a direct electrical read-out from membranes.

Another data set concerns the target T2, Histone deacetylase 8 (Homo sapiens, UniProt Q9BY41).
T2 sequence (Q9BY41 whole entry): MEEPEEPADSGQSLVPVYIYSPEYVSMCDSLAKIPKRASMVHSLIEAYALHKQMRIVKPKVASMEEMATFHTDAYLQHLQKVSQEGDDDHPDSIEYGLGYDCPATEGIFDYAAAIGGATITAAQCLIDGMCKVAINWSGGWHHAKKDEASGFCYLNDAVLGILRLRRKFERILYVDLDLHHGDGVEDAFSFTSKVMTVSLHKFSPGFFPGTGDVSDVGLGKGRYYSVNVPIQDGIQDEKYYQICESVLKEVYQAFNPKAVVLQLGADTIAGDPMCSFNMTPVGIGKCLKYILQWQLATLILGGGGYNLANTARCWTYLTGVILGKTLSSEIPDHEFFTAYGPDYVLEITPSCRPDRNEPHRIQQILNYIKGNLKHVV
Kind of data set: Inhibition of HDAC8 (unknown origin).

The next data set deals with HCT-116. The data set is described as follows: Anti-proliferative activity against human HCT116 cells after 48 hrs by MTT assay. In kind it is functional, cell-based. The note with it: HCT-116, 48 h.
Data set [4] has as its system A549. The data set is described as follows: Anti-proliferative activity against human A549 cells after 48 hrs by MTT assay. As to conditions: A549, 48 h. In kind it is functional, cell-based.
In the next data set the test system is MRC5. The data set is described as follows: Anti-proliferative activity against human MRC5 cells after 48 hrs by MTT assay. In kind it is ADME, cell-based. The note with it: MRC5, 48 h.
In the next data set the test system is PC-3. Kind of data set: Anti-proliferative activity against human PC3 cells after 48 hrs by MTT assay. As to conditions: PC-3, 48 h. The data set is classed as functional, cell-based.
The subject of a further data set is MDA-MB-231. The data set is described as follows: Anti-proliferative activity against human MDA-MB-231 cells after 48 hrs by MTT assay. In kind it is functional, cell-based. The note with it: MDA-MB-231, 48 h.
A short description of data set [5]: Tmax in Sprague-Dawley rat at 20 mg/kg, po by HPLC method. In kind it is ADME, organism-based. The note with it: in vivo. The gist of the method: (§1)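 Female Sprague-Dawley rats were dosed with the compound at 2 mg/kg iv (for clearance and terminal half-life) or 20 mg/kg orally (for Cmax, Tmax and oral bioavailability). Blood was collected at various time points up to 24 h, and plasma was analyzed by HPLC coupled to triple quadrupole mass spectrometry.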

The nature of data set [6]: Cmax in Sprague-Dawley rat at 20 mg/kg, po by HPLC method. The arrangement: dose 20 mg/kg, route oral. In kind it is ADME, organism-based. As to conditions: in vivo. The method, boiled down: as §1
Data set [7] is described as follows: Oral bioavailability in Sprague-Dawley rat at 20 mg/kg by HPLC method. The data set is classed as ADME, organism-based. As to conditions: in vivo. The gist of the method: as §1
The next data set relates to Mus musculus. Kind of data set: Toxicity in mouse xenografted with human A549 cells at 20 to 40 mg/kg, ip administered once every other day for 21 days. In kind it is organism-based. The note with it: in vivo, 504 h. The method, boiled down:
(§2)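 Mice bearing non-small cell lung cancer A549 xenografts were given the compound ip at 20 or 40 mg/kg once every other day for a 21-day efficacy study.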
(In general: A xenograft is tissue or cells of one species grown in another, often human tumour cells in immunodeficient mice.)

Data set [8] in a line: Clearance in Sprague-Dawley rat at 2 mg/kg, iv by HPLC method. In kind it is ADME, organism-based. The note with it: in vivo. The gist of the method: as §1
Data set [9] is described as follows: Terminal half life in Sprague-Dawley rat at 2 mg/kg, iv by HPLC method. In kind it is ADME, organism-based. As to conditions: in vivo, read-out: beta t1/2 (converted). The method, boiled down: as §1
The test system of data set [10] is A549. The data set is described as follows: Antitumor activity against human A549 cells xenografted in mouse assessed as tumor growth inhibition at 40 mg/kg, ip administered once every other day for 21 days relative to control. In kind it is functional. As to conditions: 504 h, read-out: TGI. The method, boiled down: as §2
The subject of data set [11] is A549. The data set is described as follows: Antitumor activity against human A549 cells xenografted in mouse assessed as tumor growth inhibition at 20 mg/kg, ip administered once every other day for 21 days relative to control. In kind it is functional. The note with it: 504 h, read-out: TGI. The gist of the method: as §2
The nature of data set [12]: in vivo. As to conditions: Sprague-Dawley, rat, iv, 2 mg/kg.
Data set [13] in a line: in vivo. The note with it: Sprague-Dawley, rat, po, 20 mg/kg.

Chain of Voltage-gated inwardly rectifying potassium channel KCNH2 (Q12809 whole entry): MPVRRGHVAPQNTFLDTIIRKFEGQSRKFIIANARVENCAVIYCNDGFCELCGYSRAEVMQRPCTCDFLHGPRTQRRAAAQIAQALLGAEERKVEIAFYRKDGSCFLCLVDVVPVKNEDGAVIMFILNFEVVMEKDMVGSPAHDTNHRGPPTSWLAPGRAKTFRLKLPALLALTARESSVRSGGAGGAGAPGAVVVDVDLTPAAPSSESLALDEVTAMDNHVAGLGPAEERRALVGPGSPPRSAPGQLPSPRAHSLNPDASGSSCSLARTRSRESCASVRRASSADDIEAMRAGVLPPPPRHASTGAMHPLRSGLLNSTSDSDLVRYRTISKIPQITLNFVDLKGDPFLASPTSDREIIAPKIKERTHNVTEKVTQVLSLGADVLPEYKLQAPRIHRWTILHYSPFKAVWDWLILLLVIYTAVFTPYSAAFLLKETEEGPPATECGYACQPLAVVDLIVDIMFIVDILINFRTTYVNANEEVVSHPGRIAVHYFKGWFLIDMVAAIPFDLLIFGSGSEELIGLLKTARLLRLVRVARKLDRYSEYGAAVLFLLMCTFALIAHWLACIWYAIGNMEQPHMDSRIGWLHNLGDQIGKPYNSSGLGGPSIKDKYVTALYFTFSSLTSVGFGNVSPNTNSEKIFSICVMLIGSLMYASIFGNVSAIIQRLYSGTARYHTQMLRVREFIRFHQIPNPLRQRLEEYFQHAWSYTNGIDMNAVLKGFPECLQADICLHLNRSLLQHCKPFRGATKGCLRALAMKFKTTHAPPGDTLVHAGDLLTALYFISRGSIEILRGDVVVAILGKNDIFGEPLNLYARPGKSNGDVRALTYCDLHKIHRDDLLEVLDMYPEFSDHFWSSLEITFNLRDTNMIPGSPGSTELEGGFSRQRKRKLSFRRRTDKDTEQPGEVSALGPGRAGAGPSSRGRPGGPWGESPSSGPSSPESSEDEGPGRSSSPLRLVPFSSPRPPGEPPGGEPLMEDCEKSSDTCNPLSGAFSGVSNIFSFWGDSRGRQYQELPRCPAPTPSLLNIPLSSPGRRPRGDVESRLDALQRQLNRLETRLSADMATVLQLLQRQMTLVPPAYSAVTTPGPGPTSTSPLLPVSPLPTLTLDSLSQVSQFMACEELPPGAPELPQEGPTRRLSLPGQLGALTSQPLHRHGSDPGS
Chain of Histone deacetylase 1 (Q13547 whole entry): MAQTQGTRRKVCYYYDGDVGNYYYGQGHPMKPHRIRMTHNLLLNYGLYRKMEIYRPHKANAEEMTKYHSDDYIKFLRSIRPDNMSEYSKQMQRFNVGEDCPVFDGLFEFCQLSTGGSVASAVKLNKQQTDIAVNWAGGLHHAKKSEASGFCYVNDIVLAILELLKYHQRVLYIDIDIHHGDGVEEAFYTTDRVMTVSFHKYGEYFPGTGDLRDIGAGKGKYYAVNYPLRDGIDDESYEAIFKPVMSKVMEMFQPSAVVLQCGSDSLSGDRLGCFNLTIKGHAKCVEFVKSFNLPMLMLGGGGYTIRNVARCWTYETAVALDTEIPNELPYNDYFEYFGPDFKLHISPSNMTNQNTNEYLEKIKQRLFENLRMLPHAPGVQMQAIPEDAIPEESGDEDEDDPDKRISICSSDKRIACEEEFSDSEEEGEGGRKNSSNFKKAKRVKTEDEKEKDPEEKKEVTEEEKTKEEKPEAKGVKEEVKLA

For the compound `COCCOc1cc2ncnc(NCCCCCCC(=O)NO)c2cc1OCCOC`, the 50% inhibitory concentration (IC50) in [1] came out at 0.152 µM.

In the case of `Nc1ccc2ncnc(NCCCCCCC(=O)NO)c2c1`, the IC50 in [1] came to 0.0121 µM.

Regarding `O=C(CCCCCCNc1ncnc2cc(F)ccc12)NO`, the IC50 in data set [1] stood at 0.0207 µM.

Take `COc1cc2ncnc(NCCCCCCC(=O)NO)c2cc1OC`: the half-maximal inhibitory concentration (IC50) in data set [1] came out at 0.0131 µM.

The compound `O=C(CCCCCCNc1ncnc2ccc([N+](=O)[O-])cc12)NO` gave an IC50 in [1] of 0.0229 µM.

Regarding `COc1cc2ncnc(NCCCCCC(=O)NO)c2cc1OC`, half-maximal inhibition in data set [1] (IC50) was put at 0.0105 µM.

For the compound `O=C(CCCCCNc1ncnc2ccccc12)NO`, the IC50 in data set [1] was determined as 0.0412 µM.

In [1], `O=C(CCCCCCNc1ncnc2cc(Cl)ccc12)NO` had an IC50 of 0.0242 µM.

Take `O=C(CCCCCCNc1ncnc2ccc(F)cc12)NO`: the IC50 in data set [2] is 0.008 µM; in the data set on K562, 0.86 µM; at Histone deacetylase 1, 0.013 µM; in data set [3], > 30 µM; on Histone deacetylase 8, 1.46 µM; in the data set on HCT-116, 3.45 µM. Also, the IC50 was determined as 0.147 µM with A549 [4]; 76.5 µM in the data set with MRC5; 1.02 µM with PC-3; 0.00817 µM in [1]; 0.49 µM in the data set with MDA-MB-231.

In turn, `O=C(CCCCCCNc1ncnc2ccccc12)NO` gave an IC50 in data set [1] of 0.0338 µM.

For the compound `Cc1cccc2c(NCCCCCCC(=O)NO)ncnc12`, the half-maximal inhibitory concentration (IC50) in [1] stood at 0.0552 µM.

Turning to `O=C(CCCCCCNc1ncnc2ccc(Cl)cc12)NO`, the Tmax in data set [5] stood at 15 min. Besides, the IC50 is 0.007 µM in [2]; 1.21 µM in the data set on K562; 0.011 µM at Histone deacetylase 1; > 30 µM in data set [3]; 1.97 µM against Histone deacetylase 8; 2.11 µM with HCT-116. Moreover, the concentration for half-maximal inhibition (IC50) in the data set on A549 [4] was 0.08 µM; in the data set with MRC5, 54.9 µM; in the data set with PC-3, 0.76 µM; in data set [1], 0.00308 µM; in the data set on MDA-MB-231, 0.17 µM. The compound further yielded a Cmax in data set [6] of 0.146 µg/mL. The compound also showed a bioavailability in [7] of 16.8%. Further, the Activity entry with Mus musculus is reported as “Non-Toxic”. Also, the clearance in data set [8] is 3.18 L/h/kg. Further, in data set [9], the half-life is 172 min. In addition, the inhibition in vivo at 40 mg/kg in the data set on A549 [10] was determined as 76.4%. Besides, the inhibition in vivo at 20 mg/kg with A549 [11] worked out at 53.1%.

As for `Cc1ccc2ncnc(NCCCCCCC(=O)NO)c2c1`, the half-inhibitory concentration (IC50) in [1] came out at 0.0202 µM.

Take `O=C(CCCCCCNC(=O)c1ccccc1)NO`: in [1], the IC50 is > 2 µM.

Take `O=C(CCCCCCC(=O)Nc1ccccc1)NO` [VORINOSTAT]: the half-life in the data set “in vivo [12]” was determined as 12 min. This compound registered a bioavailability in the data set “in vivo [13]” of 11%. The compound further showed a 50% inhibitory concentration (IC50) with PC-3 of 2.92 µM.
